From ChEMBL document CHEMBL4371011, “Pyrrolone Derivatives as Intracellular Allosteric Modulators for Chemokine Receptors: Selective and Dual-Targeting Inhibitors of CC Chemokine Receptors 1 and 2” (J Med Chem, 2018)
pIC50, pKi: −log10 of the molar value. Where “and” joins values, the source holds several entries; their conditions need not be identical. Equal entries are not always repeated. Calls of active or inactive are those of the source. No cut-off for these calls is given here.

What follows are compounds tested against T1, C-C chemokine receptor type 1 (Homo sapiens) (UniProt P32246) (assay: Inverse agonist activity at human TEV protease site linked CCR1 expressed in human U20S cell membranes co-expressing Gal4-VP16 transcription factor assessed as decrease in basal activity at 100 uM after 90 mins in presence of 1 uM GDP by [35S]GTPgammaS binding assay relative to control). Settings: not given.
T1 sequence (whole entry): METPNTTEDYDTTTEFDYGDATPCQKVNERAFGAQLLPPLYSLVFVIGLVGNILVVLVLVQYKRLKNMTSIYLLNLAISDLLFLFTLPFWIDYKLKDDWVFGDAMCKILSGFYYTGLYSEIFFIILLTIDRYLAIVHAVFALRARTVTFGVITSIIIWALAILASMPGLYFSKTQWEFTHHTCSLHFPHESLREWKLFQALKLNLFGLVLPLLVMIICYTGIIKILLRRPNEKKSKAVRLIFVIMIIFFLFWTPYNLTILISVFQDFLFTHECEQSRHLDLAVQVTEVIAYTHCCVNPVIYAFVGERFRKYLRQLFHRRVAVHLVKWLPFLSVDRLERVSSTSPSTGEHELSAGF
Type: functional
Method in brief: (§1)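 Basal [35S]GTPγS binding on human CCR1 U2OS membranes (10 μg) with saponin, in Tris/MgCl2/NaCl/EDTA/0.05% BSA, pH 7.4, without chemokine. Compound was tested at 100 μM with GDP at 1, 10 or 20 μM. Preincubation was 30 min at 25 °C, then 90 min after adding 0.3 nM [35S]GTPγS. Filtration and scintillation read-out; decrease versus basal.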

Question: With `CC(=O)C1=C(O)C(=O)N(c2ccc(Cl)c(C)c2)C1C1CCCCC1` (stereo unspecified) as the compound, how does the inhibition read?
Answer: 22%

Each compound was assayed against T1, C-C chemokine receptor type 1 (Homo sapiens) (assay: Inverse agonist activity at human TEV protease site linked CCR1 expressed in human U20S cell membranes co-expressing Gal4-VP16 transcription factor assessed as decrease in basal activity after 90 mins in presence of 1 uM GDP by [35S]GTPgammaS binding assay relative to control). Settings: not given.
Type: functional
Method in brief: as §1

Question: For `CC(=O)C1=C(O)C(=O)N(c2ccc(Cl)c(C)c2)C1C1CCCCC1` (stereo unspecified), which Activity is on record?
Answer: Active

Question: With `O=C(C1=C(O)C(=O)N(c2ccc(Br)cc2F)C1C1CCCCC1)C1CC1` (stereo unspecified) as the compound, how does the Activity read?
Answer: Active

Question: For `O=C(C1=C(O)C(=O)N(c2ccc(Br)cc2F)C1c1cccc(Br)c1)C1CC1` (stereo unspecified), which Activity is on record?
Answer: Active

Question: How did the Activity turn out when `CC(=O)C1=C(O)C(=O)N(c2ccc(Br)cc2F)C1C1CCCCC1` (stereo unspecified) was run?
Answer: Active

Each compound was assayed against T2, C-C chemokine receptor type 1 (Homo sapiens, UniProt P32246) (assay: (§2) Antagonist activity at human TEV protease site linked CCR1 expressed in human U20S cell membranes co-expressing Gal4-VP16 transcription factor assessed as reduction in CCL3-induced G-protein activation preincubated for 30 mins in presence of CCL3 followed by incubation of 90 mins by [35S]GTPgammaS binding assay). Settings: read-out: IC50.
T2 sequence (P32246 whole entry): T1 sequence (whole entry)
Type: functional
Method in brief: (§3)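 Stably transfected U2OS membranes (10 μg; human CCR1 or CCR2b) in 50 mM Tris-HCl pH 7.4 with 5 mM MgCl2, 100 mM NaCl, 1 mM EDTA, 0.05% BSA, 10 μM GDP and 10 μg saponin. Preincubated with graded compound plus 8 nM CCL3 (CCR1) or 20 nM CCL2 (CCR2), then 0.3 nM [35S]GTPγS for 90 min at 25 °C.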

Question: How did the pIC50 turn out when `CC(=O)C1=C(O)C(=O)N(c2ccc(Cl)c(C)c2)C1C1CCCCC1` (stereo unspecified) was run?
Answer: 5.71

Question: With `O=C(C1=C(O)C(=O)N(c2ccc(Br)cc2F)C1C1CCCCC1)C1CC1` (stereo unspecified) as the compound, how does the pIC50 read?
Answer: 6.02

Question: With `O=C(C1=C(O)C(=O)N(c2ccc(Br)cc2F)C1c1cccc(Br)c1)C1CC1` (stereo unspecified) as the compound, how does the pIC50 read?
Answer: 5.06

Question: How did the pIC50 turn out when `CC(=O)C1=C(O)C(=O)N(c2ccc(Br)cc2F)C1C1CCCCC1` (stereo unspecified) was run?
Answer: 6.23

Same assay, conditions: read-out: pIC50 (converted)

Question: `CC(=O)C1=C(O)C(=O)N(c2ccc(Cl)c(C)c2)C1C1CCCCC1` (stereo unspecified) was tested. Which IC50 did it give?
Answer: 1860 nM

Question: `O=C(C1=C(O)C(=O)N(c2ccc(Br)cc2F)C1C1CCCCC1)C1CC1` (stereo unspecified) was tested. Which IC50 did it give?
Answer: 933 nM

Question: `O=C(C1=C(O)C(=O)N(c2ccc(Br)cc2F)C1c1cccc(Br)c1)C1CC1` (stereo unspecified) was tested. Which IC50 did it give?
Answer: 8510 nM

Question: For `CC(=O)C1=C(O)C(=O)N(c2ccc(Br)cc2F)C1C1CCCCC1` (stereo unspecified), which IC50 is on record?
Answer: 550 nM

Species: Homo sapiens
Test: Selectivity ratio of IC50 for human TEV protease site linked CCR1 expressed in human U20S cell membranes co-expressing Gal4-VP16 transcription factor to IC50 for human TEV protease site linked CCR2b expressed in human U20S cell membranes co-expressing Gal4-VP16 transcription factor
Type: cell-based
Settings: not given

Question: Which Ratio IC50 does the source give for `CC(=O)C1=C(O)C(=O)N(c2ccc(Cl)c(C)c2)C1C1CCCCC1` (stereo unspecified) here?
Answer: 48

Question: `O=C(C1=C(O)C(=O)N(c2ccc(Br)cc2F)C1C1CCCCC1)C1CC1` (stereo unspecified) was tested. Which Ratio IC50 did it give?
Answer: 3

Question: How did the Ratio IC50 turn out when `CC(=O)C1=C(O)C(=O)N(c2ccc(Br)cc2F)C1C1CCCCC1` (stereo unspecified) was run?
Answer: 19

What follows are compounds tested against T3, C-C chemokine receptor type 2 (Homo sapiens, UniProt P41597) (assay: Displacement of [3H]-CCR2-RA-[R] from human TEV protease site linked CCR2b expressed in human U20S cell membranes co-expressing Gal4-VP16 transcription factor at 1 uM after 120 mins by scintillation spectrometry relative to control). Settings: not given.
Target sequence in this assay (P41597 whole entry, looked up, the tested form may be a part): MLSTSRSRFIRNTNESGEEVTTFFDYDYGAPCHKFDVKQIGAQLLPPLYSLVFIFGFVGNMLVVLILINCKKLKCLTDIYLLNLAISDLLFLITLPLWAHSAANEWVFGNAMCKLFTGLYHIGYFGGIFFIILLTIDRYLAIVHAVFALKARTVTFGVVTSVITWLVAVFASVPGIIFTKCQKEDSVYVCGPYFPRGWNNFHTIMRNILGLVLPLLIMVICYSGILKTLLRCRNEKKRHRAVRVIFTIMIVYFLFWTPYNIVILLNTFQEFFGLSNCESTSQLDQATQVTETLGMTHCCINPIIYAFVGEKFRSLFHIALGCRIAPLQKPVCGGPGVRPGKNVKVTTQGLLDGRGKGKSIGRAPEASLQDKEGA

Question: With `CC(=O)C1=C(O)C(=O)N(c2ccccc2)C1C1CCCCC1` (stereo unspecified) as the compound, how does the inhibition read?
Answer: 45%

Question: For `Cc1ccc(N2C(=O)C(O)=C(C(=O)c3ccccc3)C2C2CCCCC2)cc1` (stereo unspecified), which inhibition is on record?
Answer: 37%

Question: For `CC(=O)C1=C(O)C(=O)N(c2ccc(C)cc2)C1c1ccc(C)cc1` (stereo unspecified), which inhibition is on record?
Answer: 36%

Question: For `CC(=O)C1=C(O)C(=O)N(c2ccc(C)cc2)C1c1cccc(Cl)c1` (stereo unspecified), which inhibition is on record?
Answer: 19%

Question: Which inhibition does the source give for `CC(=O)C1=C(O)C(=O)N(c2ccc(C)cc2)C1c1ccccc1` (stereo unspecified) here?
Answer: 39%

Question: For `CC(=O)C1=C(O)C(=O)N(c2ccc(C)cc2)C1c1cccc(C)c1` (stereo unspecified), which inhibition is on record?
Answer: 11%

Question: Which inhibition does the source give for `O=C(C1=C(O)C(=O)N(c2ccc(Br)cc2F)C1c1cccc(Br)c1)C1CC1` (stereo unspecified) here?
Answer: 45%

The compounds below were run against T3, C-C chemokine receptor type 2 (assay: Inverse agonist activity at human TEV protease site linked CCR2b expressed in human U20S cell membranes co-expressing Gal4-VP16 transcription factor assessed as decrease in basal activity at 100 uM after 90 mins in presence of GDP by [35S]GTPgammaS binding assay relative to control). Settings: not given.
Type: functional
Method in brief: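 Basal G-protein activation on human CCR2b U2OS membranes (10 μg) plus 10 μg saponin and 10 μM GDP, pH 7.4 Tris buffer with NaCl, EDTA and BSA, no CCL2. Compound preincubated 30 min at 25 °C, then 90 min with 0.3 nM [35S]GTPγS. Bound label measured after filtration; change from basal.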
Target sequence in this assay (P41597 whole entry, looked up, the tested form may be a part): as above

Question: `O=C(C1=C(O)C(=O)N(c2ccc(Br)cc2F)C1C1CCCCC1)C1CC1` (stereo unspecified) was tested. Which Imax did it give?
Answer: 27%

Question: With `O=C(C1=C(O)C(=O)N(c2ccc(Br)cc2F)C1c1cccc(Br)c1)C1CC1` (stereo unspecified) as the compound, how does the Imax read?
Answer: 58%

These compounds were tested against T1, C-C chemokine receptor type 1 (Homo sapiens) (assay: Inverse agonist activity at human TEV protease site linked CCR1 expressed in human U20S cell membranes co-expressing Gal4-VP16 transcription factor assessed as decrease in basal activity at 100 uM after 90 mins in presence of 20 uM GDP by [35S]GTPgammaS binding assay relative to control). Settings: not given.
Type: functional
Method in brief: as §1

Question: For `CC(=O)C1=C(O)C(=O)N(c2ccc(Cl)c(C)c2)C1C1CCCCC1` (stereo unspecified), which inhibition is on record?
Answer: 25%

These compounds were tested against T3, C-C chemokine receptor type 2 (assay: as §2, with “CCR2b” for “CCR1”, “CCL2-induced” for “CCL3-induced”, “CCL2” for “CCL3”). Settings: read-out: IC50.
Type: functional
Method in brief: as §3
Target sequence in this assay (P41597 whole entry, the tested form may be a part): as the sequence (P41597 whole entry, looked up, the tested form may be a part) above

Question: `CC(=O)C1=C(O)C(=O)N(c2ccc(Cl)c(C)c2)C1C1CCCCC1` (stereo unspecified) was tested. Which pIC50 did it give?
Answer: 7.40

Question: `O=C(C1=C(O)C(=O)N(c2ccc(Br)cc2F)C1C1CCCCC1)C1CC1` (stereo unspecified) was tested. Which pIC50 did it give?
Answer: 6.48

Question: With `O=C(C1=C(O)C(=O)N(c2ccc(Br)cc2F)C1c1cccc(Br)c1)C1CC1` (stereo unspecified) as the compound, how does the pIC50 read?
Answer: 5.06

Question: `CC(=O)C1=C(O)C(=O)N(c2ccc(Br)cc2F)C1C1CCCCC1` (stereo unspecified) was tested. Which pIC50 did it give?
Answer: 7.52

Same assay, conditions: read-out: pIC50 (converted)

Question: With `CC(=O)C1=C(O)C(=O)N(c2ccc(Cl)c(C)c2)C1C1CCCCC1` (stereo unspecified) as the compound, how does the IC50 read?
Answer: 33.9 nM

Question: How did the IC50 turn out when `O=C(C1=C(O)C(=O)N(c2ccc(Br)cc2F)C1C1CCCCC1)C1CC1` (stereo unspecified) was run?
Answer: 288 nM

These compounds were tested against T2, C-C chemokine receptor type 1 (assay: biochemical). Settings: not given.

Question: How did the pKi turn out when `Cc1ccc(N2C(=O)C(O)=C(C(=O)c3ccccc3)C2C2CCCCC2)cc1` (stereo unspecified) was run?
Answer: 7.11

Question: How did the pKi turn out when `CC(=O)C1=C(O)C(=O)N(c2ccc(C)cc2)C1c1ccc(C)cc1` (stereo unspecified) was run?
Answer: 6.71 and 6.70

Question: How did the pKi turn out when `CC(=O)C1=C(O)C(=O)N(c2ccc(Cl)c(C)c2)C1C1CCCCC1` (stereo unspecified) was run?
Answer: 7.51

Question: How did the pKi turn out when `CC(=O)C1=C(O)C(=O)N(c2ccc(C)cc2)C1c1cccc(Cl)c1` (stereo unspecified) was run?
Answer: 6.70

Question: `CC(=O)C1=C(O)C(=O)N(c2ccc(C)cc2)C1c1ccccc1` (stereo unspecified) was tested. Which pKi did it give?
Answer: 6.79

Question: How did the pKi turn out when `O=C(C1=C(O)C(=O)N(c2ccc(Br)cc2F)C1C1CCCCC1)C1CC1` (stereo unspecified) was run?
Answer: 8.30

Question: With `O=C(C1=C(O)C(=O)N(c2ccc(Br)cc2F)C1c1cccc(Br)c1)C1CC1` (stereo unspecified) as the compound, how does the pKi read?
Answer: 7.30

These compounds were tested against T1, C-C chemokine receptor type 1 (Homo sapiens) (assay: Displacement of [3H]-CCR2-RA-[R] from human TEV protease site linked CCR1 expressed in human U20S cell membranes co-expressing Gal4-VP16 transcription factor at 1 uM after 120 mins by scintillation spectrometry relative to control). Settings: not given.

Question: For `CC(=O)C1=C(O)C(=O)N(c2ccccc2)C1C1CCCCC1` (stereo unspecified), which inhibition is on record?
Answer: 42%

Question: For `CC(=O)C1=C(O)C(=O)N(c2ccc(C)cc2)C1c1cccc(C)c1` (stereo unspecified), which inhibition is on record?
Answer: 47%

These compounds were tested against T1, C-C chemokine receptor type 1 (Homo sapiens) (assay: Inverse agonist activity at human TEV protease site linked CCR1 expressed in human U20S cell membranes co-expressing Gal4-VP16 transcription factor assessed as decrease in basal activity at 100 uM after 90 mins in presence of 10 uM GDP by [35S]GTPgammaS binding assay relative to control). Settings: not given.
Type: functional
Method in brief: as §1

Question: With `CC(=O)C1=C(O)C(=O)N(c2ccc(Cl)c(C)c2)C1C1CCCCC1` (stereo unspecified) as the compound, how does the inhibition read?
Answer: 26%

What follows are compounds tested against T3, C-C chemokine receptor type 2 (assay: Displacement of [3H]-CCR2-RA-[R] from human TEV protease site linked CCR2b expressed in human U20S cell membranes co-expressing Gal4-VP16 transcription factor after 120 mins by scintillation spectrometry). Settings: read-out: Ki.
Target sequence in this assay (P41597 whole entry, the tested form may be a part): as the sequence (P41597 whole entry, looked up, the tested form may be a part) above

Question: How did the pKi turn out when `CC(=O)C1=C(O)C(=O)N(c2ccc(Cl)c(C)c2)C1C1CCCCC1` (stereo unspecified) was run?
Answer: 8.05

Question: With `O=C(C1=C(O)C(=O)N(c2ccc(Br)cc2F)C1C1CCCCC1)C1CC1` (stereo unspecified) as the compound, how does the pKi read?
Answer: 7.82

Question: How did the pKi turn out when `CC(=O)C1=C(O)C(=O)N(c2ccc(Br)cc2F)C1C1CCCCC1` (stereo unspecified) was run?
Answer: 8.22

Same assay, conditions: read-out: pKi (converted)

Question: How did the Ki turn out when `CC(=O)C1=C(O)C(=O)N(c2ccc(Cl)c(C)c2)C1C1CCCCC1` (stereo unspecified) was run?
Answer: 8.13 nM
